For assay [1], the target named is Glucose-6-phosphate 1-dehydrogenase (Homo sapiens, UniProt P11413). Nature of the assay: Inhibition of human glucose-6-phosphate dehydrogenase after 90 mins by resazurin/diaphorasecoupled assay. Put shortly:
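Dose response with a top final concentration of […] and 0.8% final DMSO, in 50 mM Tris pH 7.5, 0.005% Tween 20 and 1 mg/mL BSA. The enzyme solution held 0.05 μg/mL hG6PD. The substrate solution held 0.64 mM G6P, 12 μM NADP+, 6.6 mM MgCl2, 2 U/mL diaphorase and 0.28 mM resazurin.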
(Alamar Blue is a resazurin reagent that responds to reducing activity.)

In assay [2] the target is T1, Glucose-6-phosphate 1-dehydrogenase (Plasmodium falciparum, UniProt Q25856).
T1 sequence (Q25856 whole entry): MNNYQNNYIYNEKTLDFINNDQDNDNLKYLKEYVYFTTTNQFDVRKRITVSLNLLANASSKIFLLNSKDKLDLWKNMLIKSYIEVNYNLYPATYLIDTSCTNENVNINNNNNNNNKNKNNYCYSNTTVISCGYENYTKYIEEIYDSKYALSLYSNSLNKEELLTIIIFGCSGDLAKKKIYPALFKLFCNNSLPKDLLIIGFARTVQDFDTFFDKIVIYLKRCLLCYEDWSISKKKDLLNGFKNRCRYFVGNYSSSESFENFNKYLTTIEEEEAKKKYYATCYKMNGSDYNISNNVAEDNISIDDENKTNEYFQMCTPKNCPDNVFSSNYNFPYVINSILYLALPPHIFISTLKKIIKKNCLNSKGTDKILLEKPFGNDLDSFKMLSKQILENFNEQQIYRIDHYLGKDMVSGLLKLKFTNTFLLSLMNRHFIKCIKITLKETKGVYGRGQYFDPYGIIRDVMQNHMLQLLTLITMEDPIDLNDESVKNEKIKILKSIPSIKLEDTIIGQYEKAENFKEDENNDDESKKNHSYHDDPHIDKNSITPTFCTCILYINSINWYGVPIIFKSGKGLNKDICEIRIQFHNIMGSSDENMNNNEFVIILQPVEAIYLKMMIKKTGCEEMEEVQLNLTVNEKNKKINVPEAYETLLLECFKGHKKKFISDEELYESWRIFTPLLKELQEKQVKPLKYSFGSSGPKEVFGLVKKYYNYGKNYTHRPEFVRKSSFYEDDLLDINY
Nature of the assay: Inhibition of Plasmodium falciparum glucose-6-phosphate dehydrogenase after 45 mins by orthogonal assay. Put shortly:
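Direct NADPH read without coupling: PfGluPho (0.4 μg/mL enzyme solution) in 50 mM Tris pH 7.5, 0.005% Tween 20, 1 mg/mL BSA; substrate 40 μM G6P, 6 μM NADP+, 6.6 mM MgCl2.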

Assay [3] deals with T1, Glucose-6-phosphate 1-dehydrogenase. The experiment in a line: Inhibition of Plasmodium falciparum glucose-6-phosphate dehydrogenase after 2 hrs by resazurin/diaphorasecoupled assay.

The values below come from ChEMBL document CHEMBL2169798, “Discovery of a Plasmodium falciparum glucose-6-phosphate dehydrogenase 6-phosphogluconolactonase inhibitor (R,Z)-N-((1-ethylpyrrolidin-2-yl)methyl)-2-(2-fluorobenzylidene)-3-oxo-3,4-dihydro-2H-benzo[b][1,4]thiazine-6-carboxamide (ML276) that reduces parasite growth in vitro” (J Med Chem, 2012).

One may read the IC50 as the concentration needed to halve the response being measured. High values mean weaker potency, low ones greater potency.

Chain of Glucose-6-phosphate 1-dehydrogenase (Homo sapiens, UniProt P11413) (P11413 whole entry): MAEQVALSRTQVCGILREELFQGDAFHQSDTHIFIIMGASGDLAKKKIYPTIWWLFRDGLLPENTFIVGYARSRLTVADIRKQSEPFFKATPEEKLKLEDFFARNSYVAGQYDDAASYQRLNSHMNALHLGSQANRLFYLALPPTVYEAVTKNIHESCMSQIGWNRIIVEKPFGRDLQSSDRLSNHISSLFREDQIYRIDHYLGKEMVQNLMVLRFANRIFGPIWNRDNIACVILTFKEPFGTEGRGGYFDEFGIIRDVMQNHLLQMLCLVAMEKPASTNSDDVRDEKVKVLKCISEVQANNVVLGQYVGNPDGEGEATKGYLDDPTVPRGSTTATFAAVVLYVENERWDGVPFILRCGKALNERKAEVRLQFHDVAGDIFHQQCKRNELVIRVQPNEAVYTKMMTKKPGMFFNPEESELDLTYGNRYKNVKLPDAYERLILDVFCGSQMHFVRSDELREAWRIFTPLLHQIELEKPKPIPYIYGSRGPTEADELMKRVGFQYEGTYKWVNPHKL

For the molecule `CC(C)(C)OC(=O)N1CCCC1CNC(=O)c1ccc2c(c1)NC(=O)/C(=C/c1ccccc1F)S2` (stereo not given), the results for the IC50 in assay [1], in assay [2] and in assay [3] were above 80 µM, 24.4 µM and above 80 µM, respectively.
In turn, `O=C1Nc2cc(C(=O)NCCCN3CCCC3)ccc2S/C1=C\c1cccc(Cl)c1` gave an IC50 in assay [1] above 80 µM.
Take `CCN1CCCC1CNC(=O)c1ccc2c(c1)NC(=O)C(Cc1ccccc1F)S2` (stereo not given): the half-inhibitory concentration (IC50) in assay [1] and in assay [3] was above 80 µM throughout.
`O=C1Nc2cc(C(=O)NCC3CCCN3)ccc2S/C1=C\c1ccccc1F` (stereo not given) came in with an IC50 in assay [1] above 80 µM.
`O=C1Nc2cc(C(=O)NCCN3CCCCCC3)ccc2S/C1=C\c1ccccc1F`: the IC50 was above 80 µM in assay [1], 11 µM in assay [2] and 46.6 µM in assay [3].
As for `CCN(CC)CCNC(=O)c1ccc2c(c1)NC(=O)/C(=C/c1ccccc1Cl)S2`, the IC50 in assay [1] is above 80 µM; in assay [2], 44.9 µM; in assay [3] it was 16.2 µM.
In assay [1], `CN(C)CCNC(=O)c1ccc2c(c1)NC(=O)/C(=C/c1ccccc1F)S2` (stereo in doubt; 16) yielded an IC50 above 80 µM.
`CCN1CCCC1CNC(=O)c1ccc2c(c1)NC(=O)/C(=C/c1ccccc1)S2` (stereo not given) registered a half-inhibitory concentration (IC50) in assay [1] above 80 µM.
The molecule `CN(C)CCNC(=O)c1ccc2c(c1)NC(=O)/C(=C/c1ccccc1F)S2` (stereo in doubt; 17) yielded an IC50 in assay [1] above 80 µM.
With `CCN1CCCC1CNC(=O)c1ccc2c(c1)NC(=O)/C(=C/c1cccc3ccccc13)S2` (stereo not given), the values for the IC50 in assay [1], in assay [2] and in assay [3] were above 80 µM, 4.2 µM and 4.28 µM, respectively.
Turning to `CN(C)c1ccccc1CNC(=O)c1ccc2c(c1)NC(=O)/C(=C/c1ccccc1F)S2`, the IC50 in assay [1] is above 80 µM; in assay [2] it was 67.8 µM; in assay [3], above 80 µM.
For the molecule `CCCN(CCC)CCNC(=O)c1ccc2c(c1)NC(=O)/C(=C/c1ccccc1)S2`, the half-maximal inhibitory concentration (IC50) in assay [1] was above 80 µM; in assay [2], 27.2 µM; in assay [3], above 80 µM.
For the molecule `CCN(CC)CCNC(=O)c1ccc2c(c1)NC(=O)/C(=C/c1ccc(OC)c(OC)c1)S2`, the IC50 is above 80 µM in assay [1], 24.5 µM in assay [2] and 60 µM in assay [3].
`CCN1CCCC1CNC(=O)c1ccc2c(c1)NC(=O)/C(=C/c1cccc(F)c1F)S2` (stereo not given): the half-maximal inhibitory concentration (IC50) in assay [1] is above 80 µM.
In the case of `CCN(CC)CCNC(=O)c1ccc2c(c1)NC(=O)/C(=C/c1ccccc1F)S2` (stereo in doubt; 22), the IC50 in assay [1] is above 80 µM; in assay [2], 4.8 µM; in assay [3], 6.9 µM.
Take `O=C1Nc2cc(C(=O)NCCN3CCCC3)ccc2S/C1=C\c1ccccc1F` (stereo in doubt; 28): the IC50 in assay [1] is above 80 µM.
Same read-out and setting: to `O=C1Nc2cc(C(=O)NCCN3CCCC3)ccc2S/C1=C\c1ccccc1F` (stereo in doubt; 29) belongs above 80 µM.
As for `CN(C)CCNC(=O)c1ccc2c(c1)NC(=O)/C(=C/c1cccc(Cl)c1)S2`, the results for the IC50 in assay [1], in assay [2] and in assay [3] were above 80 µM, 43.6 µM and 60 µM, respectively.
In the case of `COc1ccc(/C=C2\Sc3ccc(C(=O)NCCN(C)C)cc3NC2=O)cc1`, the 50% inhibitory concentration (IC50) in assay [1], in assay [2] and in assay [3] was above 80 µM in each case.
For `O=C1Nc2cc(C(=O)NCCN3CCOCC3)ccc2S/C1=C\c1ccccc1F`, the IC50 in assay [1], in assay [2] and in assay [3] was above 80 µM each time.
For `COc1ccc(/C=C2\Sc3ccc(C(=O)NCCN4CCCCCC4)cc3NC2=O)cc1`, the half-maximal inhibitory concentration (IC50) in assay [1], in assay [2] and in assay [3] was above 80 µM throughout.
On to `CCCN(CCC)CCNC(=O)c1ccc2c(c1)NC(=O)/C(=C/c1ccc(C)cc1)S2`, for which the IC50 in assay [1] is above 80 µM; in assay [2] it was 45.9 µM; in assay [3], above 80 µM.
In turn, `CCCN1CCCC1CNC(=O)c1ccc2c(c1)NC(=O)/C(=C/c1ccccc1F)S2` (stereo not given) came in with an IC50 in assay [1] above 80 µM.
On to `CCN(CC)CCNC(=O)c1ccc2c(c1)NC(=O)/C(=C/c1cccc(C)c1)S2`, for which the IC50 in assay [1] is above 80 µM.
Take `O=C1Nc2cc(C(=O)NCCN3CCCCCC3)ccc2S/C1=C\c1ccccc1Cl`: the half-inhibitory concentration (IC50) was above 80 µM in assay [1], above 80 µM in assay [2] and 40.9 µM in assay [3].
As to `CCN1CCCC1CNC(=O)c1ccc2c(c1)NC(=O)/C(=C/c1ccc(F)cc1)S2` (stereo not given), the IC50 is above 80 µM in assay [1], 2.06 µM in assay [2] and 1.41 µM in assay [3].
On to `CCN(CC)CCNC(=O)c1ccc2c(c1)NC(=O)/C(=C/c1ccccc1F)S2` (stereo in doubt; 21), for which the figures for the 50% inhibitory concentration (IC50) in assay [1], in assay [2] and in assay [3] were above 80 µM, 9.4 µM and 7.4 µM, respectively.
Consider `CCN1CCCC1CNC(=O)c1ccc2c(c1)NC(=O)/C(=C/c1ccc(C)cc1)S2` (stereo not given), for which the IC50 in assay [1] was above 80 µM.
As to `O=C1Nc2cc(C(=O)NCCN3CCCCC3)ccc2S/C1=C\c1ccccc1F`, the IC50 was above 80 µM in assay [1], 24 µM in assay [2] and 21.6 µM in assay [3].
On to `COc1ccc(/C=C2\Sc3ccc(C(=O)NCCN4CCCC4)cc3NC2=O)cc1`, for which the IC50 was above 80 µM in assay [1], above 80 µM in assay [2] and 49.7 µM in assay [3].
As to `CCN1CCCC1CNC(=O)c1ccc2c(c1)NC(=O)/C(=C/c1cccc(F)c1)S2` (stereo not given), the concentration for half-maximal inhibition (IC50) in assay [1] is above 80 µM.
`Cc1cccc(/C=C2\Sc3ccc(C(=O)NCCN4CCCC4)cc3NC2=O)c1`: the IC50 was above 80 µM in assay [1], 8.8 µM in assay [2] and 11.8 µM in assay [3].
As for `CCN1CCCC1CNC(=O)c1ccc2c(c1)NC(=O)/C(=C/c1ccccc1OC)S2` (stereo not given), the IC50 in assay [1] is above 80 µM; in assay [2] it was 11.3 µM; in assay [3], 9.79 µM.
For `NC1CCN(C(=O)c2ccc3c(c2)NC(=O)/C(=C/c2ccccc2F)S3)C1` (stereo not given), in that order: above 80 µM, 35 µM and 45 µM.
On to `CCN1CCCC1CNC(=O)c1ccc2c(c1)NC(=O)/C(=C/c1ccccc1F)S2` (racemic), for which the values for the IC50 in assay [1], in assay [2] and in assay [3] were above 80 µM, 1.37 µM and 1.75 µM, respectively.
Turning to `CCN1CCCC1CNC(=O)c1ccc2c(c1)NC(=O)/C(=C/c1ccc3ccccc3c1)S2` (stereo not given), the results for the concentration for half-maximal inhibition (IC50) in assay [1], in assay [2] and in assay [3] were above 80 µM, 2.88 µM and 2.39 µM, respectively.
With `O=C1Nc2cc(C(=O)NCCN3CCCC3)ccc2S/C1=C\c1ccccc1Cl`, the concentration for half-maximal inhibition (IC50) in assay [1] was above 80 µM; in assay [2], above 80 µM; in assay [3] it was 11.1 µM.
As to `CN1CCCC1CCNC(=O)c1ccc2c(c1)NC(=O)/C(=C/c1ccccc1F)S2` (stereo not given), the IC50 in assay [1] was above 80 µM; in assay [2] it was 45.2 µM; in assay [3], 22.7 µM.
For `CCN1CCCC1CNC(=O)c1ccc2c(c1)NC(=O)/C(=C/c1c(F)cccc1F)S2` (stereo not given), the 50% inhibitory concentration (IC50) in assay [1] is above 80 µM.
In the case of `O=C1Nc2cc(C(=O)NCCCN3CCCC3)ccc2S/C1=C\c1ccccc1`, the IC50 was above 80 µM in assay [1], 22.3 µM in assay [2] and 9.3 µM in assay [3].
The corresponding values for `O=C1Nc2cc(C(=O)NCc3ccccc3)ccc2S/C1=C\c1ccccc1F` are above 80 µM, above 80 µM and above 80 µM.
As to `CCN1CCCC1CNC(=O)c1ccc2c(c1)NC(=O)/C(=C/c1ccccc1C)S2` (stereo not given), the results for the IC50 in assay [1], in assay [2] and in assay [3] were above 80 µM, 5.01 µM and 5.93 µM, respectively.
As for `CCN1CCCC1CNC(=O)c1ccc2c(c1)NC(=O)CS2` (stereo not given), the concentration for half-maximal inhibition (IC50) in assay [3] was above 80 µM.
